In ChEMBL document CHEMBL3232800, “Polyfluorinated bis-styrylbenzenes as amyloid-β plaque binding ligands” (Bioorg Med Chem, 2014):
Activity calls are given as the source filed them. The rule behind the calls is not given here.

How the values were obtained:
[1] = molecular target: T1, Amyloid-beta precursor protein (Homo sapiens, UniProt P05067); test: Binding affinity to beta-amyloid plaque in Alzheimer's disease patient brain at 100 uM by fluorescence microscopic analysis
Method in brief: (§1)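 Sections were stained for 10 min in darkness with compound diluted from 3 mM DMSO stocks to 1, 10 or 100 µM in 2:3 PBS/ethanol and sonicated 15 min. Tissue was paraffin sections of Braak IV human AD medial temporal cortex (8 µm), 14-month APP/PS1 mouse brain and age-matched controls. Sections were rinsed, then 0.1% NaOH in 80% ethanol for 2 min. Read by slide-scanner fluorescence with a DAPI cube (Ex 365, Em 445/50 nm) at constant settings; assessment was qualitative.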

[2] = molecular target: T1, Amyloid-beta precursor protein; test: Binding affinity to beta-amyloid plaque in APP/PS1 transgenic mouse brain at 100 uM by fluorescence microscopic analysis; assay type: tissue-based; method in brief: as §1
[3] = molecular target: T1, Amyloid-beta precursor protein; test: Binding affinity to beta-amyloid plaque in Alzheimer's disease patient brain at 10 uM by fluorescence microscopic analysis; method in brief: as §1
[4] = molecular target: T1, Amyloid-beta precursor protein; test: Binding affinity to beta-amyloid plaque in APP/PS1 transgenic mouse brain at 1 uM by fluorescence microscopic analysis; assay type: tissue-based; method in brief: as §1
[5] = molecular target: T1, Amyloid-beta precursor protein; test: Binding affinity to fibrillar amyloid beta (1 to 40) (unknown origin) assessed as fluorescence intensity relative to Methoxy-X04
[6] = molecular target: T1, Amyloid-beta precursor protein; test: Binding affinity to fibrillar amyloid beta (1 to 40) (unknown origin) assessed as fluorescence intensity relative to control
[7] = Partition coefficient, log P of the compound in methanol-water mixture by HPLC analysis; assay type: physicochemical
Method in brief: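 Eluent A was 0.02 M Na2HPO4 phosphate buffer, pH 7.0, and eluent B was 0.25% octanol in methanol. Samples came from 0.5 mg/ml methanol stocks. Values above 7 are not reliably measured.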

Mus musculus [8] = test: Binding affinity to beta-amyloid plaque in APP/PS1 transgenic mouse brain at 30 umol/kg, iv after 1 day by fluorescence microscopic analysis; assay type: functional, organism-based
Method in brief: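 APP/PS1 mice aged 12–14 months, with age-matched wildtype (n = 2 per compound), got an iv dose of 30 µmol/kg from a 0.05 M solution in 1:1 DMSO/Cremophor diluted with PBS to 200 µl. After one day they were perfused with 4% PFA and brains cryoprotected in sucrose/PFA. Brains were cut into 30 µm cryosections and imaged by the same fluorescence slide-scanner set-up.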

[9] = molecular target: T1, Amyloid-beta precursor protein; test: Displacement of [3H]chrysamine G from fibrillar amyloid beta (1 to 40) (unknown origin) after 1 hr by liquid scintillation spectrophotometric analysis
Method in brief: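 Competition binding was run at room temperature in 1 ml of 150 mM Tris-HCl, 20% ethanol, pH 7.0. Test compound ranged 30 µM to 30 pM (from 3 mM DMSO stocks, sonicated) against 5 nM [3H]chrysamine G and 50 nM synthetic Aβ1-40 fibrils. Nonspecific binding was taken with 1 µM Methoxy-X04.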

[10] = molecular target: T1, Amyloid-beta precursor protein; test: Binding affinity to fibrillar amyloid beta (1 to 40) (unknown origin) at 1.92 mM by [19F]-NMR spectrometric analysis
[11] = molecular target: T1, Amyloid-beta precursor protein; test: Binding affinity to beta-amyloid plaque in APP/PS1 transgenic mouse brain homogenate at 1.92 mM by [19F]-NMR spectrometric analysis; assay type: tissue-based
Mus musculus [12] = test: Binding affinity to beta-amyloid plaque in APP/PS1 transgenic mouse brain at 30 umol/kg, iv after 24 hrs by [19F]-NMR spectrometric analysis; assay type: functional, organism-based
[13] = methanol-water mixture, read-out: logP

T1 sequence (P05067 whole entry): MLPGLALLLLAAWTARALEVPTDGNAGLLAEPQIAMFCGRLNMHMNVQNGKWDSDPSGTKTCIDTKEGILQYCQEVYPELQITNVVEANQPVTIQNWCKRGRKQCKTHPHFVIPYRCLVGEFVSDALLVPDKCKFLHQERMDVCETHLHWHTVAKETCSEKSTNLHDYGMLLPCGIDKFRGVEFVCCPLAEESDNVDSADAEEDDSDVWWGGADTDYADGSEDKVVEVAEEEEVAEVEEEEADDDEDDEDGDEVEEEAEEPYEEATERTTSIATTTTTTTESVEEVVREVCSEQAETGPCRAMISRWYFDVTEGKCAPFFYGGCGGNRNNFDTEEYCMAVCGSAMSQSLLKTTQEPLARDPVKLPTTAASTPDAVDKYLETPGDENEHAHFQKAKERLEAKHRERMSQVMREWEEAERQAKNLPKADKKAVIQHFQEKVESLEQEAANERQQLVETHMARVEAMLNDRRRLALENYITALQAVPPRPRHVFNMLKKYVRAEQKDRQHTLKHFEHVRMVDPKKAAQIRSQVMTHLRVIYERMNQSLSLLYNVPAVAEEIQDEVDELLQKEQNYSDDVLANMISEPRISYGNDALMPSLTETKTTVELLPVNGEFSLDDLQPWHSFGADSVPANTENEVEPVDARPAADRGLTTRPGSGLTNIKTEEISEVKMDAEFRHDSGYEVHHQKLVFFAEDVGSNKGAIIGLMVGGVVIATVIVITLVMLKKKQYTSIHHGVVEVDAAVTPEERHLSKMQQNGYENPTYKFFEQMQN

| Activity [1] | Activity [2] | Activity [3] | Activity [4] | RFU [5] | fold change (FC) [6] | logP [7, 13] | Activity (Mus musculus [8]) | Ki [9] [nM] | Activity [10] | Activity [11] | Activity (Mus musculus [12]) | logP ([7]; octanol/water) | SMILES |
| --- | --- | --- | --- | --- | --- | --- | --- | --- | --- | --- | --- | --- | --- |
| Active | Active | inactive | Active | 4 | < 1 | > 7 | inactive |  |  |  |  |  | COc1cc(/C=C/c2ccc(OC)c(C(F)(F)F)c2)ccc1/C=C/c1ccc(OC)c(C(F)(F)F)c1 |
| Active | Active | Active | Active | 100 | 9.8 |  | Active | 24.2 |  |  |  | 4.84 | COc1cc(/C=C/c2ccc(O)cc2)ccc1/C=C/c1ccc(O)cc1 |
| Active | Active | Active | Active |  |  | > 7 | Active |  |  |  |  |  | Oc1cc(/C=C/c2ccc(C(F)(F)C(F)F)cc2)ccc1/C=C/c1ccc(C(F)(F)C(F)F)cc1 |
| Active | Active | Active | Active | 3 | < 1 | > 7 | Active |  |  |  |  |  | COc1cc(/C=C/c2ccc(OC(F)(F)F)cc2)ccc1/C=C/c1ccc(OC(F)(F)F)cc1 |
|  |  | inactive | inactive |  |  | 5 | inactive |  |  |  |  |  | COc1cc(/C=C/c2ccc(O)cc2)c(OC)cc1/C=C/c1ccc(O)cc1 |
| Active | Active | Active | Active | 2 | 3.6 | 6.18 | Active |  |  |  |  |  | Oc1cc(/C=C/c2ccc(C(F)(F)F)cc2)ccc1/C=C/c1ccc(C(F)(F)F)cc1 |

Continued, molecule first:

| SMILES | Activity [1] | Activity [2] | Activity [3] | Activity [4] | RFU [5] | fold change (FC) [6] | logP [7, 13] | Activity (Mus musculus [8]) | Ki [9] [nM] | Activity [10] | Activity [11] | Activity (Mus musculus [12]) | logP ([7]; octanol/water) |
| --- | --- | --- | --- | --- | --- | --- | --- | --- | --- | --- | --- | --- | --- |
| Oc1ccc(/C=C/c2ccc(/C=C/c3ccc(O)cc3)c(OC(C(F)(F)F)(C(F)(F)F)C(F)(F)F)c2)cc1 | Active | Active | Active | Active | 38 | 17.8 | > 7 | Active | 84.5 | inactive | Active | inactive |  |
| Oc1ccc(/C=C/c2ccc(/C=C/c3ccc(O)cc3)c(C(F)(F)F)c2)cc1 | Active | Active | inactive | Active | 19 | 10.7 | 5.64 | Active | 244 |  |  |  |  |
| Oc1ccc(/C=C/c2ccc(/C=C/c3ccc(O)cc3)c(OCC(F)(F)F)c2)cc1 | Active | Active | inactive | Active | 7 | 4.1 | 5.25 | Active | 39.3 |  |  |  |  |
| COc1cc(/C=C/c2ccc(CO)cc2)ccc1/C=C/c1ccc(CO)cc1 | Active | Active | Active | Active | 26 | 4.1 | 4.99 | Active |  |  |  |  |  |
| Oc1cc(/C=C/c2ccc(OC(F)(F)F)cc2)ccc1/C=C/c1ccc(OC(F)(F)F)cc1 | Active | Active | Active | Active | 13 | 7.4 | > 7 | Active |  |  |  |  |  |
| COc1cc(/C=C/c2ccc(C(F)(F)C(F)F)cc2)ccc1/C=C/c1ccc(C(F)(F)C(F)F)cc1 | Active | Active | Active | Active | 1 | < 1 | > 7 | Active |  |  |  |  |  |
| Oc1ccc(/C=C/c2ccc(/C=C/c3ccc(O)cc3)c(OCCCC(F)(F)F)c2)cc1 |  |  | inactive | inactive | 2 | 4.3 | 5.79 | Active | 56.4 |  |  |  |  |
| COc1cc(/C=C/c2ccc(C(F)(F)F)cc2)ccc1/C=C/c1ccc(C(F)(F)F)cc1 | Active | Active | Active | Active | 1 | < 1 | > 7 | Active |  |  |  |  |  |
